Measured values from ChEMBL document CHEMBL3751842, “Novel triazolothiadiazines act as potent anticancer agents in liver cancer cells through Akt and ASK-1 proteins” (Bioorg Med Chem, 2016).
pIC50: −log10 of the molar value. The source made the active and inactive calls. The rule behind the calls is not given here.

Tests used:
[1] = molecular target: T1, Mitogen-activated protein kinase kinase kinase 5 (Homo sapiens) (UniProt Q99683); assay: Activation of ASK1 in human HuH7 cells assessed as Ser966 phosphorylation after 24 to 48 hrs by Western blot analysis; format: cell-based; conditions: Huh-7
T1 sequence (whole entry): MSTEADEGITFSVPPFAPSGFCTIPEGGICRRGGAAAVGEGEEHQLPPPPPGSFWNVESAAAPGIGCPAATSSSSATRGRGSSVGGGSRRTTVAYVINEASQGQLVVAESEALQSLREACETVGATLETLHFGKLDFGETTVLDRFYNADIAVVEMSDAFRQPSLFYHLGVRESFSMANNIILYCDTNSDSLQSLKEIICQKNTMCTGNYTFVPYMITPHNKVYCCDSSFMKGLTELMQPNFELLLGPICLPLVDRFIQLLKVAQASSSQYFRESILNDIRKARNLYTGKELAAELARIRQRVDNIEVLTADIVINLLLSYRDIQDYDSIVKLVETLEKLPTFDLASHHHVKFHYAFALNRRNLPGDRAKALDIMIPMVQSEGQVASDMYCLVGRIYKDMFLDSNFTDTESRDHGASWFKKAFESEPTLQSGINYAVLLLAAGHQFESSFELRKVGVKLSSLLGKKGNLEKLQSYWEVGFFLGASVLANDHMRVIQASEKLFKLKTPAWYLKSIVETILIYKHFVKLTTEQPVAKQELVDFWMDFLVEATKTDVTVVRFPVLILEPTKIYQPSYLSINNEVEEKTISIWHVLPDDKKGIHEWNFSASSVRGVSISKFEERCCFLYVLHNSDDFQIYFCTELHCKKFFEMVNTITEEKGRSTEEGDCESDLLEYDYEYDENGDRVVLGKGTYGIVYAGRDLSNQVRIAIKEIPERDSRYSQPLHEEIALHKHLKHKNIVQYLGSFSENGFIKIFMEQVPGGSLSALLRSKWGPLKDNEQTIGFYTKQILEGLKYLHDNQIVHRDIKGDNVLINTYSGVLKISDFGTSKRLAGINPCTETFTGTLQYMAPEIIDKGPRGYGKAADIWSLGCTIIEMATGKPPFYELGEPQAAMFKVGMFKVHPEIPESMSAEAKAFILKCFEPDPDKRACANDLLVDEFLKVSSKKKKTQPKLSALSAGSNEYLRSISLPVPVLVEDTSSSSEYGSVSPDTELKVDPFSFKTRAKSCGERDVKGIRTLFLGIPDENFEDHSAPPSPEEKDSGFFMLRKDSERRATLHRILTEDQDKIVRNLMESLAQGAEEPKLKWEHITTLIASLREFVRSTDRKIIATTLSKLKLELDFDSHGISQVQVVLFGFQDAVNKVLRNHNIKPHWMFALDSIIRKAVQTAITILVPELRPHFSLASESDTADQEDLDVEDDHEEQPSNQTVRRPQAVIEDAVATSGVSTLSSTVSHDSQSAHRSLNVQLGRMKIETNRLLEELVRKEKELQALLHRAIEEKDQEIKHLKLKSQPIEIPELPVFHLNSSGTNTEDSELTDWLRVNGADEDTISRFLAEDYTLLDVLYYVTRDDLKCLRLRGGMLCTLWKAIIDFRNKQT
Outline: (§1)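 Cells were exposed to compound or DMSO control for 24 or 48 h. Lysates were loaded at […] protein per lane and immunoblotted with antibodies diluted 1:100 to 1:500 in 5% BSA-TBS-T. Targets were p-Akt (Ser473), Akt, p-GSK3-α/β (Ser21/9), GSK3-α/β, SAPK/JNK, p-SAPK/JNK (Thr183/Tyr185), PARP, p-β-catenin, β-catenin, cyclin D1, p-ASK1 (S83) and p-ASK1 (S966). Actin served as the loading control.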

[2] = molecular target: T1, Mitogen-activated protein kinase kinase kinase 5 (Homo sapiens); assay: Activation of ASK1 in human Mahlavu cells assessed as Ser83 phosphorylation after 24 to 48 hrs by Western blot analysis; format: cell-based; outline: as §1
Mahlavu = assay: Induction of apoptosis in human Mahlavu cells assessed as decrease in cyclin D1 level after 24 to 48 hrs by Western blot analysis; format: functional, cell-based; outline: as §1
Huh-7 [3] = assay: Induction of apoptosis in human HuH7 cells assessed as decrease in cyclin D1 level after 24 to 48 hrs by Western blot analysis; format: functional, cell-based; outline: as §1
Huh-7 [4] = assay: Induction of oxidative stress in human HuH7 cells assessed as ROS accumulation at 10 uM after 48 hrs by DCFH-DA staining based fluorescence microscopy; format: functional, cell-based
Outline: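 Cells in 6-well dishes were treated with 10 µM compound or DMSO for 48 h. They were washed in PBS and stained for 15 min at 37°C in the dark with DCFH-DA solution (1 mM DCFH-DA, 10 mM glucose, 10 mM HEPES in PBS). After three PBS washes, cells were viewed by fluorescence microscopy. Selenium-deficient serum-free medium culture served as the positive control.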

Huh-7 [5] = assay: Induction of cell cycle arrest in human HuH7 cells assessed as accumulation at subG1 phase at 10 uM after 24 to 48 hrs by propidium iodide staining based FACS analysis; format: functional
Outline: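 Huh7 cells were seeded at 300,000 per 100-mm dish. After 24 h they were treated with 10 µM compound or DMSO for 24 h and 48 h. Cells were trypsinized, fixed in ice-cold 70% ethanol and stored at −20 °C. They were then stained with propidium iodide and cell-cycle distribution, including SubG1, was read by flow cytometry.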

Huh-7 [6] = assay: Induction of apoptosis in human HuH7 cells assessed as horseshoe nuclear structure at 10 uM after 48 hrs by Hoechst 33258 staining-based immunofluorescence microscopy; format: functional, cell-based
Outline: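 Cells on coverslips were incubated overnight, then treated with 10 µM compound or DMSO for 48 h. They were washed in ice-cold PBS, fixed in cold methanol for 10 min, and stained with 1 µg/mL Hoechst 33258 for 5 min in the dark. Nuclei were examined by fluorescence microscopy with a 40x objective.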

Huh-7 [7] = assay: Induction of oxidative stress in human HuH7 cells assessed as ROS accumulation at 10 uM after 48 hrs by flow cytometry analysis; format: functional, cell-based
Outline: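 Huh7 and Mahlavu cells were treated after 24 h with 10 µM compound or DMSO for 48 h. Cells were then trypsinized and processed with a MUSE oxidative stress kit for flow cytometric counting of ROS-positive cells. Cells grown in selenium-deficient serum-free medium served as the positive control.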

[8] = Cytotoxicity against human HuH7 cells assessed as growth inhibition after 72 hrs by sulforhodamine B assay; format: functional, cell-based, Huh-7; conditions: Homo sapiens, Huh-7, 72 h; read-out: IC50
Outline: (§2)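 Cells were grown at 37°C, 5% CO2 in DMEM with 10% FBS. They were seeded at 1000–3000 cells/well, grown 24 h, then exposed to compound at 2.5–40 µM for 72 h. Cells were fixed in 10% TCA for 1 h at 4°C, stained with 0.4% SRB in 1% acetic acid for 10 min, and the dye solubilized in 10 mM Tris. Absorbance was read at 515 nm; runs were in triplicate; IC50 was calculated, with fits of R2 0.8–1 accepted.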

MCF7 = assay: Cytotoxicity against human MCF7 cells assessed as growth inhibition after 72 hrs by sulforhodamine B assay; format: functional, cell-based; conditions: Homo sapiens, MCF7, 72 h; read-out: IC50; outline: as §2
[9] = Effect on un-phosphorylated beta-catenin level in human HuH7 cells after 24 to 48 hrs by Western blot analysis; format: ADME, cell-based; conditions: huh-7; outline: as §1

| Activity [1] | Activity [2] | SMILES | Activity (Mahlavu) | Activity (Huh-7 [3]) | Activity (Huh-7 [4]) | Activity (Huh-7 [5]) | Activity (Huh-7 [6]) | Activity (Huh-7 [7]) | pIC50 [8] | pIC50 (MCF7) | Activity [9] |
| --- | --- | --- | --- | --- | --- | --- | --- | --- | --- | --- | --- |
| Active | Active | COc1ccc(C2=Nn3c(nnc3C(C)c3ccc(CC(C)C)cc3)SC2)cc1 (configuration not stated) | Active | Active | Active | Active | Active | Active | 5.43 | 5.28 | Non-toxic |
| Active | Active | Cc1ccc(C2=Nn3c(nnc3C(C)c3ccc(CC(C)C)cc3)SC2)cc1 (configuration not stated) | Active | Active | Active | Active | Active | Active | 5.30 | 5.20 | Non-toxic |
